Assay results reported in ChEMBL document CHEMBL1150796, “A novel fluorescence intensity screening assay identifies new low-molecular-weight inhibitors of the gp41 coiled-coil domain of human immunodeficiency virus type 1” (Antimicrob Agents Chemother, 2007).
Square brackets hold non-standard residues; d marks the D form. Peptide text beside a SMILES is read from it. Aib = CC(C)(N)C(=O)O

Key:
[1] = system: Human immunodeficiency virus 1; assay: Antiviral activity against HIV1 assessed as syncytium inhibition by cell-cell fusion assay; assay type: functional, organism-based
In short: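 HIV-1 fusion run as a cell-cell assay: HeLa effector cells with inducible gp160 expression were paired with CCR5-expressing reporter cells carrying Tat-responsive LTR-luciferase, with luciferase as the read-out. DMSO in culture was capped at 1%.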

[2] = system: Human immunodeficiency virus 1; assay: Antiviral activity against HIV1 assessed as six-helix bundle formation assay; assay type: functional
[3] = Inhibition of HIV1 gp41 by metallopeptide-based fluorescence assay; design: species or system Human immunodeficiency virus 1
In short: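 HR1 coiled-coil metallopeptide receptor [Fe(II)(env2.0)3]2+ (7.2 μM final) was mixed with LY-labelled HR2 probe C18-Aib-LY (1 μM) and 20 μM inhibitor in 25 mM Tris, 25 mM sodium acetate pH 7.0, 0.01% Tween 20, 4% DMSO. Inhibitor displacement relieved quenching; fluorescence was read at ex 425/em 540 nm. Signal was taken as primary/control scan ratio and Ki derived from binding equations.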

[4] = system: Human immunodeficiency virus 1; assay: Antiviral activity against HIV1 assessed as inhibition of fusion of gp160 expressing human HeLa cells and CCR5-expressing Tat-long terminal repeat luciferase reporter cells; assay type: functional, organism-based; details: Human immunodeficiency virus 1, HeLa
In short: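 Cell-cell fusion run by a collaborating lab: HeLa effector cells with inducible gp160 expression were mixed with CCR5-expressing Tat-LTR-luciferase reporter cells, and syncytium formation was scored. DMSO in cell culture was capped at 1%.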

[5] = Inhibition of HIV1 gp41 by metallopeptide-based fluorescence assay using dose response study; design: species or system Human immunodeficiency virus 1
In short: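 Competitive dose-response with 7.2 μM Fe(II) HR1 metallopeptide receptor and 1 μM C18-Aib-LY probe across varying inhibitor concentrations. Buffer was pH 7.0 Tris/acetate with 0.01% Tween 20 and 4% DMSO; read at ex 425/em 540 nm, relative to free-probe maximum. Curves were fit to equations 5 and 8 for Ki; three independent experiments, mean ± SD.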

Row | SMILES | IC50 [1] | IC50 [2] | Ki [3] | IC50 [4] | Ki [5]
1 | O=C(O[C@@H]1Cc2c(O)cc(O)cc2O[C@H]1c1cc(O)c(O)c(O)c1)c1cc(O)c(O)c(O)c1 (single isomer, unassigned) [GALLOCATECHIN GALLATE] | 4.32 µM | – | – | – | –
2 | O=C(O[C@@H]1Cc2c(O)cc(O)cc2O[C@@H]1c1cc(O)c(O)c(O)c1)c1cc(O)c(O)c(O)c1 [EPIGALOCATECHIN GALLATE] | – | 19.9 µM | – | – | –
3 | O=C(O)c1ccc(NC(=O)c2cccc(Cc3ccc(F)cc3)c2)c(Cc2cccc([N+](=O)[O-])c2)c1 | – | – | 1.2 µM | 8 µM | 1.34 µM
4 | O=C(O)c1ccc(NC(=O)c2cccc(Cc3cccc4cccnc34)c2)c(Cc2cccc(F)c2)c1 | – | – | 1.15 µM | 8 µM | 1.51 µM
5 | CC[C@H](C)[C@H](NC(=O)[C@H](CC(C)C)NC(=O)[C@H](CO)NC(=O)[C@@H](NC(=O)[C@H](Cc1ccc(O)cc1)NC(=O)[C@H](CC(N)=O)NC(=O)C(C)(C)NC(=O)[C@@H](NC(=O)[C@H](CCC(=O)O)NC(=O)[C@H](CCCNC(=N)N)NC(=O)[C@H](CC(=O)O)NC(=O)[C@H](Cc1c[nH]c2ccccc12)NC(=O)[C@H](CCC(=O)O)NC(=O)C(C)(C)NC(=O)[C@H](Cc1c[nH]c2ccccc12)NC(=O)[C@@H](NC(=O)[C@H](CCSC)NC(C)=O)[C@@H](C)O)[C@@H](C)CC)[C@@H](C)O)C(=O)N[C@@H](CS)C(N)=O (Ac-MTW[Aib]EWDREI[Aib]NYTSLIC-NH2) | – | – | 0.6 µM | – | 0.8 µM
